Assay results reported in ChEMBL document CHEMBL4402600, “Discovery of a Dual Tubulin Polymerization and Cell Division Cycle 20 Homologue Inhibitor via Structural Modification on Apcin” (J Med Chem, 2020).
The source made the active and inactive calls. No cut-off for these calls is given here.

Assays:
[1] = system: MCF7; test: Cytotoxicity in human MCF7 cells assessed as reduction in cell viability incubated for 48 hrs by MTT assay; format: functional, cell-based; conditions: MCF7, 48 h
In short: (§1)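 Cells grown at 37°C, 5% CO₂ (HepG2, OVCAR-3, Caov-3 in DMEM + 10% FBS; A549, HeLa, A375, MCF-7 in RPMI 1640 + 10% FBS). Seeded at 4-5×10³/well in triplicate, adhered overnight, exposed to 0.03–300 μM (DMSO <0.1%) for 48 h. MTT added for 4 h, formazan dissolved in DMSO, absorbance read. IC50 from dose–response curves, mean ± SD of at least three independent experiments.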

[2] = system: A-375; test: Cytotoxicity in human A375 cells assessed as reduction in cell viability incubated for 48 hrs by MTT assay; format: functional, cell-based; conditions: A-375, 48 h; in short: as §1
[3] = system: A549; test: Cytotoxicity in human A549 cells assessed as reduction in cell viability incubated for 48 hrs by MTT assay; format: functional, cell-based; conditions: A549, 48 h; in short: as §1
[4] = system: HepG2; test: Cytotoxicity in human HepG2 cells assessed as reduction in cell viability incubated for 48 hrs by MTT assay; format: functional, cell-based; conditions: HepG2, 48 h; in short: as §1
[5] = system: HeLa; test: Cytotoxicity in human HeLa cells assessed as reduction in cell viability incubated for 48 hrs by MTT assay; format: functional, cell-based; in short: as §1
[6] = system: Caov-3 cell line; test: Cytotoxicity in human Caov3 cells assessed as reduction in cell viability incubated for 48 hrs by MTT assay; format: functional, cell-based; conditions: Caov-3, 48 h; in short: as §1
[7] = biological target: T1, Cell division cycle protein 20 homolog (Homo sapiens, UniProt Q12834); test: Binding affinity to CDC20 (unknown origin) by SPR analysis
In short: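 Recombinant human Cdc20 (>95% pure) coupled by EDC/NHS to an acid-coupling chip; PBS pH 7.4 running buffer. Compounds injected as a gradient dilution series starting at 200 μM, 120-140 s association, 160 s dissociation. Steady-state values plotted against concentration; K_D from a one-to-one / single-site model.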

[8] = biological target: T1, Cell division cycle protein 20 homolog; test: Inhibition of CDC20 in human HepG2 cells assessed as increase in Bim protein levels at 30 uM incubated for 48 hrs by Western blot Analysis; format: cell-based
In short: (§2)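 HepG2 lysates in RIPA buffer with protease/phosphatase inhibitors; 25 μg protein by SDS-PAGE/PVDF, blocked in 5% milk/TBST, primary antibodies overnight at 4°C (Cyclin A2, Cyclin B1, Bim, Aurora A, Skp2), HRP secondary 1 h at room temperature, ECL; bands quantified by densitometry.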

[9] = biological target: T1, Cell division cycle protein 20 homolog; test: Inhibition of CDC20 in human HepG2 cells assessed as decrease in cyclin B degradation at 30 uM incubated for 48 hrs by Western blot Analysis; format: cell-based; in short: as §2
[10] = biological target: Fizzy-related protein homolog (Homo sapiens) (UniProt Q9UM11); test: Inhibition of CDH1 in human HepG2 cells assessed as effect on Aurora A protein expression at 30 uM incubated for 48 hrs by Western blot Analysis; format: cell-based; in short: as §2
[11] = biological target: Fizzy-related protein homolog (Homo sapiens) (UniProt Q9UM11); test: Inhibition of CDH1 in human HepG2 cells assessed as effect on Skp2 protein expression at 30 uM incubated for 48 hrs by Western blot Analysis; format: cell-based; in short: as §2
[12] = biological target: T1, Cell division cycle protein 20 homolog; test: Inhibition of CDC20 in human HepG2 cells assessed as increase in stability of Bim protein at 30 uM measured after 2 to 8 hrs by Western blot Analysis; format: cell-based
In short: (§3)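 Time course in HepG2: cyclin B1, Aurora A, Bim and cleaved PARP examined by Western blot at 1, 2, 4, 8 and 12 h after adding 30 μM compound; lysis in RIPA with inhibitors, 25 μg protein per lane, ECL detection.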

[13] = biological target: T1, Cell division cycle protein 20 homolog; test: Inhibition of CDC20 in human HepG2 cells assessed as increase in stability of cyclin B1 protein at 30 uM measured after 2 to 8 hrs by Western blot Analysis; format: cell-based; in short: as §3
[14] = biological target: T1, Cell division cycle protein 20 homolog; test: Inhibition of CDC20 in human HepG2 cells assessed as increase in Aurora A protein degradation at 30 uM measured after 1 to 12 hrs by Western blot analysis; format: cell-based; in short: as §3
[15] = system: HepG2; test: Inhibition of mitotic exit in human HepG2 cells assessed as increase in nuclear phosphohistone H3 levels incubated for 48 hrs by immunofluorescence assay; format: functional, cell-based
In short: (§4)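 HepG2 seeded at 4×10³/well, overnight adhesion, treated 48 h. Fixed 15 min in 4% formaldehyde, permeabilized with Triton X-100, BSA-blocked, anti-phospho-histone H3 (Ser10) at 4°C overnight, fluorescent anti-rabbit secondary, DAPI counterstain. Fluorescence read relative to DMSO control; PHH3-positive cells counted in random fields as % of total. At least two experiments.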

[16] = system: HepG2; test: Inhibition of mitotic exit in human HepG2 cells assessed as increase in nuclear phosphohistone H3 levels at 30 uM incubated for 48 hrs by immunofluorescence assay relative to control; format: functional; set-up: scale not given: the % may be the effect or the level left; in short: as §4
[17] = system: HepG2; test: Inhibition of mitotic exit in human HepG2 cells assessed as increase in nuclear phosphohistone H3 levels at 3 to 30 uM incubated for 48 hrs by Western blot analysis relative to control; format: functional, cell-based
[18] = system: HepG2; test: Induction of apoptosis in human HepG2 cells assessed as increase in cleaved PARP level at 3 to 30 uM incubated for 48 hrs by Western blot analysis; format: functional, cell-based
In short: (§5)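 HepG2 cells treated 48 h. Lysates in RIPA buffer with protease/phosphatase inhibitors; 25 μg protein run on SDS-PAGE, transferred to PVDF, blocked in 5% milk/TBST, primary antibodies overnight at 4°C (caspase-3, cleaved caspase-3, cleaved PARP), HRP secondary 1 h at room temperature, ECL detection; densitometry quantified.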

[19] = system: HepG2; test: Induction of apoptosis in human HepG2 cells assessed as increase in cleaved caspase-3 level at 3 to 30 uM incubated for 48 hrs by Western blot analysis; format: functional, cell-based; in short: as §5
[20] = system: HepG2; test: Induction of apoptosis in human HepG2 cells assessed as viable cells level at 100 uM incubated for 24 hrs by Annexin V-FITC/PI staining based flow cytometry (reference value: 89.38%); format: functional
[21] = system: HepG2; test: Induction of apoptosis in human HepG2 cells assessed as early apoptotic cells level at 100 uM incubated for 24 hrs by Annexin V-FITC/PI staining based flow cytometry (reference value: 4.02%); format: functional
[22] = system: HepG2; test: Induction of apoptosis in human HepG2 cells assessed as late apoptotic cells level at 100 uM incubated for 24 hrs by Annexin V-FITC/PI staining based flow cytometry (reference value: 5.12%); format: functional
[23] = system: HepG2; test: Induction of apoptosis in human HepG2 cells assessed as necrotic cells level at 100 uM incubated for 24 hrs by Annexin V-FITC/PI staining based flow cytometry (reference value: 1.48%); format: functional
[24] = biological target: T1, Cell division cycle protein 20 homolog; test: Inhibition of CDC20 in human HepG2 cells assessed as increase in stability of Bim protein at 30 uM measured after 1 to 12 hrs by Western blot Analysis
[25] = system: OVCAR-3; test: Cytotoxicity in human OVCAR3 cells assessed as reduction in cell viability incubated for 48 hrs by MTT assay; format: functional, cell-based; conditions: OVCAR-3, 48 h; in short: as §1

T1 sequence (Q12834 whole entry): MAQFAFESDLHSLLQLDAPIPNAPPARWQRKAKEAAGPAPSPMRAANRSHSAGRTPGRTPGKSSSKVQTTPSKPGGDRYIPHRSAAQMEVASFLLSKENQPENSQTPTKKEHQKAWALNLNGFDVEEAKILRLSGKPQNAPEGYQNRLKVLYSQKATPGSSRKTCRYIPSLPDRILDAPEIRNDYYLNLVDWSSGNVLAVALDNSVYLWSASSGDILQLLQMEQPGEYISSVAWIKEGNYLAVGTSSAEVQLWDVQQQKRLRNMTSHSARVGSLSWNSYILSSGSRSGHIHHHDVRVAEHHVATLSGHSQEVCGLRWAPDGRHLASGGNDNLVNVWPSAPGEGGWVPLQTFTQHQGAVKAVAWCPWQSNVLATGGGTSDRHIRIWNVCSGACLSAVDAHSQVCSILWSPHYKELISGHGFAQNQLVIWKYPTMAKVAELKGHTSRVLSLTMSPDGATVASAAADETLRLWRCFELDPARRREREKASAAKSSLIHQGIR
Sequence of Fizzy-related protein homolog (Homo sapiens) (Q9UM11 whole entry): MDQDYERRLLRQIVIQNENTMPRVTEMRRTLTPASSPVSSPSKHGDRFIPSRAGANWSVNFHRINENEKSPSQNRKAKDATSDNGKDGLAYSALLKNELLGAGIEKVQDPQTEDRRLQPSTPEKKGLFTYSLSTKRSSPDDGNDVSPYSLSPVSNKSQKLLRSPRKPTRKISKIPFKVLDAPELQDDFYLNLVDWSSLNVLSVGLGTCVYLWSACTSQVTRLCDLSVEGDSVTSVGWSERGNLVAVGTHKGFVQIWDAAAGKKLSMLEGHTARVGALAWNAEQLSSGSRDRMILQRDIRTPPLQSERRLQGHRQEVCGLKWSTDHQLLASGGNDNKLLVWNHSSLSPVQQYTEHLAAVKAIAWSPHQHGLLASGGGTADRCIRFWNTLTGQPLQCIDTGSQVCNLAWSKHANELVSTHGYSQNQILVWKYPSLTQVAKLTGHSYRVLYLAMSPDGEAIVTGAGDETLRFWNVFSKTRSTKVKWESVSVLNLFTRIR

| SMILES | IC50 [1] [µM] | IC50 [2] [µM] | IC50 [3] [µM] | IC50 [4] [µM] | IC50 [5] [µM] | IC50 [6] [µM] | IC50 [25] [µM] | other results |
| --- | --- | --- | --- | --- | --- | --- | --- | --- |
| Cc1ncc([N+](=O)[O-])n1CCOC(=O)NC(Nc1c(Cl)nc(N)nc1Cl)C(Cl)(Cl)Cl (configuration not stated) | 160 | 34.2 | 56.5 | 25.6 | 63.2 | 110 | – | Kd [7]: 49 µM; inhibition [8]: Active; inhibition [9]: Active; inhibition [10]: inactive; inhibition [11]: inactive; inhibition [12]: Active; inhibition [13]: Active; inhibition [14]: Active; Activity [15]: Dose-dependent effect; Activity [16]: 6.9%; Activity [17]: Active; Activity [18]: Active; Activity [19]: Active; Activity [20]: 64.34%; Activity [21]: 25.27%; Activity [22]: 9.31%; Activity [23]: 1.08%; inhibition [24]: inactive |
| COc1ccnc(NC(NC(=O)OCCn2c([N+](=O)[O-])cnc2C)C(Cl)(Cl)Cl)n1 (configuration not stated) | 186 | 44.1 | 264 | 79.8 | 128 | 157 | 198 | – |
| Cc1ncc([N+](=O)[O-])n1CCOC(=O)NC(n1cnc2c(N)nc(F)nc21)C(Cl)(Cl)Cl (configuration not stated) | 0.8 | 0.5 | 3.6 | 0.6 | 1.9 | 1.2 | 1.5 | Kd [7]: 161 µM |
| Nc1nc(N)c2ncn(C(NC(=O)OCCc3ccccn3)C(Cl)(Cl)Cl)c2n1 (configuration not stated) | 136 | 300 | 270 | 28.1 | 220 | 29.7 | 30.9 | – |
| CCOC(=O)NC(n1cnc2c(N)nc(Cl)nc21)C(Cl)(Cl)Cl (configuration not stated) | 87.2 | 125 | 59.7 | 59 | 152 | 92.9 | 132 | – |
| Cc1ncc([N+](=O)[O-])n1CCOC(=O)NC(Nc1ccncn1)C(Cl)(Cl)Cl (configuration not stated) | > 300 | 5.3 | > 300 | > 300 | > 300 | > 300 | > 300 | – |
| Cc1ncc([N+](=O)[O-])n1CCOC(=O)NC(n1cnc2c(NC(=O)c3ccccc3)ncnc21)C(Cl)(Cl)Cl (configuration not stated) | > 300 | > 300 | 244 | > 300 | > 300 | > 300 | 225 | – |
| Cc1ncc([N+](=O)[O-])n1CCOC(=O)NC(Nc1nccc(Cl)n1)C(Cl)(Cl)Cl (configuration not stated) | > 300 | 20 | 94.9 | > 300 | > 300 | > 300 | > 300 | – |
| Cc1ncc([N+](=O)[O-])n1CCOC(=O)NC(Nc1nccc(N)n1)C(Cl)(Cl)Cl (configuration not stated) | > 300 | > 300 | > 300 | > 300 | > 300 | > 300 | > 300 | – |
| Cc1c(Cl)nc(NC(NC(=O)OCCn2c([N+](=O)[O-])cnc2C)C(Cl)(Cl)Cl)nc1Cl (configuration not stated) | 114 | 11.9 | 184 | 13.6 | 27.1 | 31.2 | 25 | – |
| Cc1ncc([N+](=O)[O-])n1CCOC(=O)NC(n1cnc2c(NCc3ccccc3)ncnc21)C(Cl)(Cl)Cl (configuration not stated) | 96 | > 300 | 148 | 33.2 | 71.8 | > 300 | 243 | – |
| Cc1ncc([N+](=O)[O-])n1CCOC(=O)NC(Nc1nccc(=O)[nH]1)C(Cl)(Cl)Cl (configuration not stated) | > 300 | > 300 | > 300 | > 300 | > 300 | > 300 | > 300 | – |
